Reference: ChEMBL document CHEMBL4342435, “Synthesis of novel 4-Boc-piperidone chalcones and evaluation of their cytotoxic activity against highly-metastatic cancer cells” (Bioorg Med Chem Lett, 2020)
Converted amounts (≈) assume the structure as drawn. The source made the active and inactive calls. The calls are words filed in the database; no cut-off is given here.

Assays:
[1] = test system: LoVo; test: Growth inhibition of human LoVo cells incubated for 72 hrs by CellTiter-Glo luminescent cell viability; assay type: functional
[2] = test system: COLO 205; test: Growth inhibition of human COLO205 cells incubated for 72 hrs by CellTiter-Glo luminescent cell viability; assay type: functional; conditions: COLO 205, 72 h
[3] = Cytotoxicity against human CCD-18Co cells assessed as reduction in cell viability incubated for 72 hrs by CellTiter-Glo luminescent cell viability; assay type: cell-based
[4] = Selectivity index, ratio of GI50 for human CCD-18Co cells to GI50 for human LoVo cells
[5] = Selectivity index, ratio of GI50 for human CCD-18Co cells to GI50 for human COLO205 cells
[6] = test system: COLO 205; test: Induction of apoptosis in human COLO205 cells at GI50 incubated for 24 hrs by Annexin V-FITC/Hoechst/propidium iodide staining based cell counting method (reference value: 10.7%); assay type: functional
[7] = test system: COLO 205; test: Induction of apoptosis in human COLO205 cells assessed as activation of caspases 7 at GI50 by fluorescent inhibitor probe FAM-DEVD-FMK staining based fluorescence assay (reference value: 15.3%); assay type: functional; parameters: scale not given: the % may be the effect or the level left
Outline: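 COLO-205 cells treated at the concentrations listed in the GI50 table. Active caspases 3 and 7 labelled with the fluorescent inhibitor probe FAM-DEVD-FMK and read by flow cytometry. Untreated negative control, camptothecin positive control. Triplicate (N=3), P<0.05 versus vehicle.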

[8] = Inhibition of TNFalpha-induced NFkappaB activation in human HEK293 cells preincubated for 16 hrs followed by TNFalpha addition and measured after 6 hrs by luminescence based assay; assay type: cell-based
[9] = test system: PC-3; test: Growth inhibition of human PC3 cells incubated for 48 hrs by MTS assay; assay type: functional; conditions: PC-3, 48 h
Outline: (§1)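 MTS viability on PC3 and 22RV1 prostate cancer cells after 48h incubation. […] DMSO control. Triplicates (N=3). One-way ANOVA with Dunnett's test, mean ± SEM, P<0.05.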

[10] = test system: CWR22R; test: Growth inhibition of human 22Rv1 cells incubated for 48 hrs by MTS assay; assay type: functional; conditions: 22Rv1, 48 h; outline: as §1
[11] = test system: PC-3; test: Antiproliferative activity human PC3 cells assessed as reduction in Ki67 protein level at GI50 incubated for 48 hrs by DAPI staining based immunofluorescence assay; assay type: functional, cell-based
[12] = test system: CWR22R; test: Antiproliferative activity human 22Rv1 cells assessed as reduction in Ki67 protein level at GI50 incubated for 48 hrs by DAPI staining based immunofluorescence assay; assay type: functional, cell-based

Row | GI50 [1] [µg/mL] | GI50 [2] [µg/mL] | IC50 [8] [µg/mL] | GI50 [9] [µg/mL] | Structure (SMILES) | GI50 at 72 h [3] [µg/mL] | RatioGI50 [4] | RatioGI50 [5] | Activity [6] [%] | Activity [7] [%] | GI50 [10] [µg/mL] | Activity [11] | Activity [12]
1 | 4.6 (≈ 8.99 µM) | 4.5 (≈ 8.8 µM) | 27.2 (≈ 53.2 µM) | – | CC(C)(C)OC(=O)N1C/C(=C\c2ccccc2C(F)(F)F)C(=O)/C(=C/c2ccccc2C(F)(F)F)C1 | 7.6 (≈ 14.9 µM) | 1.7 | 1.7 | 35 | 31.5 | – | – | –
2 | – | – | – | 0.009 (≈ 0.0111 µM) | CC(=O)O[C@@]12CO[C@@H]1C[C@H](O)[C@@]1(C)C(=O)[C@H](O)C3=C(C)[C@@H](OC(=O)[C@H](O)[C@@H](NC(=O)OC(C)(C)C)c4ccccc4)C[C@@](O)([C@@H](OC(=O)c4ccccc4)[C@H]21)C3(C)C [DOCETAXEL ANHYDROUS] | – | – | – | – | – | 0.006 (≈ 0.00743 µM) | Active | Active
3 | 4.1 (≈ 10.1 µM) | 11.7 (≈ 28.7 µM) | – | – | CC(C)(C)OC(=O)N1C/C(=C\c2cccc(O)c2)C(=O)/C(=C/c2cccc(O)c2)C1 | 6.4 (≈ 15.7 µM) | 1.6 | 0.5 | – | – | – | – | –
4 | 6.1 (≈ 16.2 µM) | 34.7 (≈ 92.4 µM) | – | – | CC(C)(C)OC(=O)N1C/C(=C\c2ccccc2)C(=O)/C(=C/c2ccccc2)C1 | 12.4 (≈ 33 µM) | 2 | 0.4 | – | – | – | – | –
5 | 2 (≈ 4.04 µM) | 0.84 (≈ 1.7 µM) | – | – | COc1ccc(/C=C2\CN(C(=O)OC(C)(C)C)C/C(=C\c3ccc(OC)cc3OC)C2=O)c(OC)c1 | 1.2 (≈ 2.42 µM) | – | 1.4 | 62 | 35.7 | – | – | –
6 | 4.3 (≈ 11.7 µM) | 12.7 (≈ 34.5 µM) | 7.7 (≈ 20.9 µM) | 13.8 (≈ 37.5 µM) | COc1cc(/C=C/C(=O)CC(=O)/C=C/c2ccc(O)c(OC)c2)ccc1O [CURCUMIN] | 7.2 (≈ 19.5 µM) | – | – | – | – | 14.3 (≈ 38.8 µM) | Active | Active
7 | 9.6 (≈ 20.5 µM) | 27.4 (≈ 58.6 µM) | – | – | COc1cc(/C=C2\CN(C(=O)OC(C)(C)C)C/C(=C\c3ccc(O)c(OC)c3)C2=O)ccc1O | 18.3 (≈ 39.1 µM) | 1.9 | 0.7 | – | – | – | – | –
8 | – | – | – | – | CC[C@@]1(O)C(=O)OCc2c1cc1n(c2=O)Cc2cc3ccccc3nc2-1 [CAMPTOTHECIN] | – | – | – | 37.3 | 59.3 | – | – | –
9 | 3.5 (≈ 8.59 µM) | 20.9 (≈ 51.3 µM) | – | 22.9 (≈ 56.2 µM) | CC(C)(C)OC(=O)N1C/C(=C\c2ccc(O)cc2)C(=O)/C(=C/c2ccc(O)cc2)C1 | 6.4 (≈ 15.7 µM) | 1.8 | 0.3 | – | – | 17.1 (≈ 42 µM) | Active | Active

Row | Structure (SMILES) | GI50 [1] [µg/mL] | GI50 [2] [µg/mL] | IC50 [8] [µg/mL] | GI50 [9] [µg/mL] | GI50 at 72 h [3] [µg/mL] | RatioGI50 [4] | RatioGI50 [5] | Activity [6] [%] | Activity [7] [%] | GI50 [10] [µg/mL] | Activity [11] | Activity [12]
10 | COc1cc(/C=C/C(=O)/C=C/c2ccc(O)c(OC)c2)ccc1O | 10 (≈ 30.6 µM) | 19.4 (≈ 59.4 µM) | – | 24.8 (≈ 76 µM) | 15.1 (≈ 46.3 µM) | 1.5 | 0.8 | – | – | 22.7 (≈ 69.6 µM) | – | Active
